B1: tRNA (parent)
chain: GUUCCGUUGGCGUAAUGGUAACGCGUCUCCCUCCUAAGGAGAAGACUGCGGGUUCGAGUCCCGUACGGAACG

Here are results for 167 variants from the RNAGym collection of RNA variant scans (doi:10.1126/science.aae0568).

Variants at the floor of the assay were thinned out.

Variants of B1 are the subject of the data set. As to the kind of experiment: yeast fitness relative to wild type (ratio to wild type); higher = fitter; tRNA-Arg(CCU), competitive growth, 37 C, YPD. The procedure, abridged:
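Variants of the tRNA-Arg(CCU) gene were chemically synthesised with a 3% per-site mutation rate across 69 sites and placed at the native genomic locus in Saccharomyces cerevisiae. Six parallel replicates of the pooled strains were competed in YPD at 37°C for 24 hours, and gene amplicons from the start and end populations were read by 100-nucleotide paired-end sequencing. Darwinian fitness relative to wild type was derived from changes in genotype frequencies. Genotypes required ≥ 100 starting reads, and estimates < 0.5 were set to 0.5.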
For the variant C33G C34G A43G C46G, the yeast fitness is at most 0.5.

For the variant C33G G48A U64A, the yeast fitness was determined as 0.613.

Regarding C33U C46G C49U, the yeast fitness amounted to 0.632.

C34A U54C: the yeast fitness is 0.566.

For the variant C33U C62U, the yeast fitness was determined as 0.717.

As for C33U A42C C55G G68C, the yeast fitness was at most 0.5.

As for C34A A40G U47A C66G A69C A70C, the yeast fitness is 0.693.

Consider C33U G48C, for which the yeast fitness was 0.778.

Turning to C33G G41C G56C G58A U59C G63C A65U, the yeast fitness is at most 0.5.

For the variant C33U C34G C66U, the yeast fitness came out at 0.542.

With C33G G52A A65C, the yeast fitness is at most 0.5.

On to C33U A43G U47C, for which the yeast fitness is 0.563.

Consider C33U G52C G56C, for which the yeast fitness is at most 0.5.

For the variant C33U A37U C60G A69C, the yeast fitness was at most 0.5.

Take C34A G41A: the yeast fitness is 0.782.

As for C33U G56U A65G, the yeast fitness was at most 0.5.

C34G A37C G58C: the yeast fitness was at most 0.5.

As to C33G U47A C61U A69U, the yeast fitness was found to be 0.573.

Take C33G C34G A43C G48C C62U: the yeast fitness was at most 0.5.

C34G A40G U53A G68C: the yeast fitness is at most 0.5.

Take C33G U47C C62A: the yeast fitness came to 0.601.

Regarding C34A G51A C61G A69U, the yeast fitness amounted to 0.606.

Regarding C33U A43G A70U, the yeast fitness came out at 0.637.

For C34A U35A C49A C55U, the yeast fitness was at most 0.5.

As for C33U A36G C55U A69C, the yeast fitness is at most 0.5.

Take C33U A45C U64G: the yeast fitness was at most 0.5.

For the variant C33U G41A C61G, the yeast fitness is at most 0.5.

On to C34G A42G G48C, for which the yeast fitness turned out to be 0.531.

As to C34A A45C G68A, the yeast fitness stood at 0.614.

Consider C33G C34A A40C, for which the yeast fitness is at most 0.5.

As for C33U A43G C62G, the yeast fitness was at most 0.5.

For C34A A69U, the yeast fitness was 0.858.

C34A A69C: the yeast fitness worked out at 0.752.

For C33U C49U G51C, the yeast fitness came to 0.512.

For the variant C34A A37U A69C, the yeast fitness was at most 0.5.

For C33U C49A G68C, the yeast fitness is at most 0.5.

Turning to C34G A37U C49G A57G A65G C66U, the yeast fitness is at most 0.5.

Turning to C34A U47A G68A, the yeast fitness was at most 0.5.

Take C33U A42C C62A: the yeast fitness was at most 0.5.

With C33U C34A A36G A42U, the yeast fitness came to 0.73.

As to C33U G48A U64G, the yeast fitness was 0.618.

For the variant C33G C62U A70C, the yeast fitness worked out at 0.618.

For the variant C33G C34G U35A G44A, the yeast fitness was at most 0.5.

As to C33U A37U C62U, the yeast fitness is at most 0.5.

C33U U64A: the yeast fitness came out at 0.677.

Take C34A C60G: the yeast fitness is 0.664.

For C34A A42C A45U A65U, the yeast fitness was at most 0.5.

For the variant C33U G39C A57U, the yeast fitness is 0.643.

As to C34A A42G C46U, the yeast fitness is at most 0.5.

For C33G C61A C66U, the yeast fitness was 0.583.

On to C34A A37C G63C, for which the yeast fitness is at most 0.5.

As for C34G A37C G38A C66U, the yeast fitness is at most 0.5.

Regarding C33U A45C A57U U59C, the yeast fitness was at most 0.5.

In the case of C33U G38A C49U C61A, the yeast fitness was at most 0.5.

On to C33U U35C C61U, for which the yeast fitness turned out to be 0.555.

Take C33U A43C G48A G63C: the yeast fitness is at most 0.5.

In the case of C33U G50A, the yeast fitness amounted to 0.626.

For C34A A42U G68C, the yeast fitness is at most 0.5.

As for C33G G51C, the yeast fitness was at most 0.5.

As for C33G G51A, the yeast fitness was determined as 0.626.

On to C33U G38A G41U C46U, for which the yeast fitness was at most 0.5.

Take C33U G38A C60G U64C: the yeast fitness was at most 0.5.

As for C33U A40C A45C U59G C60U, the yeast fitness was at most 0.5.

For the variant C33U G50C A57C, the yeast fitness stood at 0.623.

As to C33U A36G G39A G44A C55G U59C, the yeast fitness was at most 0.5.

Consider C34A G52A, for which the yeast fitness came to 0.741.

Regarding C34A G52C, the yeast fitness came out at 0.721.

Consider C34A C49A C60G A65C, for which the yeast fitness is at most 0.5.

With C34G, the yeast fitness worked out at 0.65.

As to C34A, the yeast fitness turned out to be 0.71.

C34G A42G C49A: the yeast fitness was at most 0.5.

Consider C34G A37G A65G, for which the yeast fitness was found to be 0.966.

As to C34A C46U U47A, the yeast fitness is at most 0.5.

As for C33U C34A A36G A42U C49U, the yeast fitness is 0.571.

Regarding C33U A37C, the yeast fitness amounted to 0.556.

With C33U A37U, the yeast fitness is 0.55.

On to C33U G68A, for which the yeast fitness turned out to be 0.679.

As to C33U A57U, the yeast fitness was 0.546.

With C33U A57C, the yeast fitness was at most 0.5.

For the variant C34G A57G C61U, the yeast fitness is at most 0.5.

As for C34A U47C A57G A65U, the yeast fitness was at most 0.5.

C34A C66A: the yeast fitness amounted to 0.509.

Turning to C34G A45C A57C A65G, the yeast fitness was at most 0.5.

For the variant C34A C49U G58C, the yeast fitness was at most 0.5.

Consider C34A A42U A65C, for which the yeast fitness is at most 0.5.

Regarding C33G U35C G39A, the yeast fitness was at most 0.5.

For C33U U59A, the yeast fitness was 0.67.

As for C33G G38C A70C, the yeast fitness turned out to be 0.705.

C33U U47C: the yeast fitness was 0.713.

As to C33G G39A C49G U54A, the yeast fitness was at most 0.5.

As to C34G A69U, the yeast fitness was 0.631.

As to C34G A69C, the yeast fitness is 0.589.

As for C33U A36U G51C A69U, the yeast fitness was determined as 0.551.

Take C34A A36G U47C: the yeast fitness was at most 0.5.

C34A G51A G67A: the yeast fitness was at most 0.5.

With C33U A40U, the yeast fitness was 0.616.

In the case of C33U A40C, the yeast fitness was found to be 0.777.

For C34A G51C, the yeast fitness was at most 0.5.

Consider C33G G38A G41A, for which the yeast fitness is at most 0.5.

As for C33G C46A, the yeast fitness was found to be 0.71.

C33U G58C C62A C66G: the yeast fitness is at most 0.5.

With C34A A42C U59A G67C, the yeast fitness is at most 0.5.

C34A A36C C46A: the yeast fitness was at most 0.5.

On to C34A A45U, for which the yeast fitness turned out to be 0.698.

In the case of C34G A43U C49A A69U, the yeast fitness is 0.584.

Regarding C33U G58U C61A, the yeast fitness is at most 0.5.

As for C33G C66G, the yeast fitness amounted to 0.604.

Take C33U G38A C46U U64C: the yeast fitness is 0.536.

For C34A A42U G58A C62U G63A, the yeast fitness is at most 0.5.

With C33U G39A A69C, the yeast fitness was at most 0.5.

Turning to C34A G67A, the yeast fitness was 0.652.

Take C33G U54A: the yeast fitness was at most 0.5.

Regarding C33G U54G, the yeast fitness was at most 0.5.

Regarding C33G U54C, the yeast fitness turned out to be 0.519.

In the case of C34G A45U, the yeast fitness was 0.567.

Take C33G G38C C46G U53C A69C: the yeast fitness is at most 0.5.

As to C34A G52C C60G, the yeast fitness is 0.544.

For C33G C34U, the yeast fitness was 0.563.

As for C34A A37G A57U, the yeast fitness was determined as 0.616.

C33U C34A A43C: the yeast fitness was at most 0.5.

C33U C34U G50A: the yeast fitness came out at 0.608.

As for C33U G58C, the yeast fitness worked out at 0.635.

Consider C34A G50A C61G, for which the yeast fitness was at most 0.5.

Take C34G A36U C62U: the yeast fitness was at most 0.5.

For the variant C33G G51C C66G G67C, the yeast fitness is at most 0.5.

With C34A A37U U54C, the yeast fitness was determined as 0.542.

Take C34A C61G G68C: the yeast fitness came out at 0.538.

For the variant C34G A65U A70G, the yeast fitness is at most 0.5.

As for C34A G44A C46U G68A, the yeast fitness amounted to 0.56.

Regarding C33U C46U, the yeast fitness came to 0.708.

Regarding C33U C46A, the yeast fitness came out at 0.821.

C34A C55A: the yeast fitness is 0.566.

Turning to C33U G63C, the yeast fitness is 0.545.

For C33U G63A, the yeast fitness was 0.614.

For C34A U47C A70G, the yeast fitness was determined as 0.612.

Consider C33G U59A C60G C61G, for which the yeast fitness is at most 0.5.

Regarding C33U A43U G44A C49G G50C C61U C66U, the yeast fitness was at most 0.5.

Consider C33U G51A A57U, for which the yeast fitness was at most 0.5.

C34A C49A G63U G67A: the yeast fitness was at most 0.5.

C33U U53C: the yeast fitness was 0.574.

In the case of C33U U47C G48A G58A, the yeast fitness worked out at 0.506.

Consider C34A G56C G58A G63C A65U, for which the yeast fitness is at most 0.5.

As for C34G A42C C55A C60U, the yeast fitness is at most 0.5.

C34G A36C: the yeast fitness is at most 0.5.

Turning to C34G A36G, the yeast fitness came out at 0.644.

On to C34G A40G C46G C49A C66A A69U, for which the yeast fitness was at most 0.5.

Take C34G A36G G52A C66U: the yeast fitness is at most 0.5.

For the variant C33U A65C C66U, the yeast fitness amounted to 0.59.

With C34A C49A G51C, the yeast fitness is 0.591.

On to C34A C62G, for which the yeast fitness came out at 0.675.

With C34A A37U G52A, the yeast fitness is at most 0.5.

For the variant C33G G44C, the yeast fitness was 0.735.

Take C34G A37C C60A: the yeast fitness is at most 0.5.

For the variant C34G A40C C62U A69U, the yeast fitness was 0.573.

In the case of C34A C49G G50A U64A, the yeast fitness amounted to 0.551.

As to C33G C61U C62G C66U, the yeast fitness was at most 0.5.

As to C34G A70C, the yeast fitness worked out at 0.585.

For the variant C34A C49A U59G, the yeast fitness was 0.654.

C33U C55U C60U: the yeast fitness was at most 0.5.

As to C33U C34G A45C C60A, the yeast fitness is at most 0.5.

Take C34G A36G C60G: the yeast fitness was 0.642.

For C34A G44A A57U, the yeast fitness was at most 0.5.

In the case of C33G C55U G56C A69C, the yeast fitness is 0.831.

With C34A A37U G63C, the yeast fitness is at most 0.5.

With C33U A36C A70G, the yeast fitness is at most 0.5.

C34A C46G C60A: the yeast fitness is at most 0.5.

For the variant C33U G38A, the yeast fitness worked out at 0.866.
